According to BindingDB's records for doi:10.1021/np800692t (Chinese Academy of Sciences, 2010):
pIC50: −log10 of the molar value.

Target: Signal transducer and activator of transcription 3 (Homo sapiens, UniProt P40763)
Test: Inhibition of STAT3 by Western blotting
In short: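 Phosphotyrosine Stat3 levels in treated cells, tested up to 10 µM. Cells washed in ice-cold PBS, lysed in SDS sample buffer, equal protein run on SDS-PAGE and transferred to PVDF. Blots blocked in 5% nonfat milk/TBST, then phospho-Stat3 and β-tubulin antibodies at 4 °C overnight, secondary 2 h room temperature, ECL detection. IC50 derived.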

Sequence of Signal transducer and activator of transcription 3 (P40763 whole entry): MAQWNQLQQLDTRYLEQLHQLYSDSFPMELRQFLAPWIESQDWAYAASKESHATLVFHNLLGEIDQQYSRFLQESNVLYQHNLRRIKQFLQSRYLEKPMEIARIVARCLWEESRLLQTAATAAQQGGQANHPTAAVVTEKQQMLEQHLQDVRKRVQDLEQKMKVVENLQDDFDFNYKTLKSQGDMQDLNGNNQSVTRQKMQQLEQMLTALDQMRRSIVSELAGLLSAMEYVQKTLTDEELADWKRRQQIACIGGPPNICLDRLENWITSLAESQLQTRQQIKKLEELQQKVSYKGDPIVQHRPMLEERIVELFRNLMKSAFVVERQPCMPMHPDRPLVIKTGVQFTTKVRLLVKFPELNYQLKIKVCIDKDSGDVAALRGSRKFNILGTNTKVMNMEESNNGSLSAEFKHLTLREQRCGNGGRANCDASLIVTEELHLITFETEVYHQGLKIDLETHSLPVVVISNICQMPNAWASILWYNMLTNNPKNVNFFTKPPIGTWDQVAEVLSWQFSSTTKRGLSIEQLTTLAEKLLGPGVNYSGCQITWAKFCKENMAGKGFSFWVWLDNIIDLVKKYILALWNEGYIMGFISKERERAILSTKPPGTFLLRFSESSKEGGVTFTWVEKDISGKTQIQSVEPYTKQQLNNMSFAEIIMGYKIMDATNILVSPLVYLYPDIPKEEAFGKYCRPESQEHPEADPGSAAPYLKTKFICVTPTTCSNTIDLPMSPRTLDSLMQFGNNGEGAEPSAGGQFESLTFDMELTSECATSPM

CC(=O)OC(C)(C)/C=C/C(=O)[C@](C)(O)[C@H]1[C@H](O)C[C@@]2(C)[C@@H]3CC=C4[C@H](C[C@H](O)C(=O)C4(C)C)[C@]3(C)C(=O)C[C@]12C [CUCURBITACIN B]
pIC50: 5.52
